Laboratory results from the RNAGym collection of RNA variant scans (doi:10.1126/science.aae0568).
This sample holds only a part of the variants without activity.

B1: tRNA (parent)
chain: GUUCCGUUGGCGUAAUGGUAACGCGUCUCCCUCCUAAGGAGAAGACUGCGGGUUCGAGUCCCGUACGGAACG

Variants of: B1
Test: yeast fitness relative to wild type (ratio to wild type); higher = fitter; tRNA-Arg(CCU), competitive growth, 37 C, YPD
Procedure, shortened: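 Genotype frequency changes were the basis for Darwinian fitness relative to wild type. The frequencies came from 100-nucleotide paired-end sequencing of gene amplicons from the start population and each end population of pooled yeast strains with tRNA-Arg(CCU) gene variants at the native locus. Competition ran in YPD at 37°C for 24 hours in six replicates, genotypes needed ≥ 100 starting reads, and estimates < 0.5 were set to 0.5.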

| Variant | yeast fitness |
| --- | --- |
| U35A G58A G67C | ≤ 0.5 |
| U35A G44A | 0.715 |
| C34G C61U | 0.602 |
| C33U C55U | 0.586 |
| U35C A65C | 0.807 |
| C33U G56A C61G C66U | ≤ 0.5 |
| C34U U35G G38A C62U A65C G67A | ≤ 0.5 |
| C34G G52C | ≤ 0.5 |
| C34G G52A | 0.562 |
| C33U C61A G63C A65G | 0.549 |
| C34U G58A A65U | 0.618 |
| C34U A40G C46A C49G A65G | ≤ 0.5 |
| U35A C46A C55A A69U | ≤ 0.5 |
| C34G A36C C55G | ≤ 0.5 |
| C34G A42C C46U U54A C55G G58C C66A | ≤ 0.5 |
| C34A C55U | 0.524 |
| C34A C55G | 0.517 |
| C34U A42C G56C | ≤ 0.5 |
| C34G G48C | 0.519 |
| C34U U54C C61A | ≤ 0.5 |
| C34G G58C A69C | 0.576 |

| Variant | yeast fitness |
| --- | --- |
| U35A G38A C61G | ≤ 0.5 |
| C34G C62G C66G A69C | ≤ 0.5 |
| U35C C46A A70U | 0.767 |
| U35A A45C G68U | ≤ 0.5 |
| C33U G52A | 0.58 |
| C34U A37G | 0.538 |
| C33U C49G C60G C62G G63A | ≤ 0.5 |
| C34U C55G | 0.56 |
| U35A A37G A43U A45C C61U | ≤ 0.5 |
| C34A A43C A65C | ≤ 0.5 |
| C34U A36U | ≤ 0.5 |
| U35A A57U C61U | ≤ 0.5 |
| U35C A42U | 0.819 |
| U35C A42C | 0.819 |
| C34A C49A U59G C66U | ≤ 0.5 |
| C34G G58A G63C | ≤ 0.5 |
| C34U U59A | 0.762 |
| C34A C66G | 0.647 |
| C34A C66U | 0.764 |
| C34A A42U U54A A57U | 0.511 |
| C34G U59A G68A | ≤ 0.5 |

| Variant | yeast fitness |
| --- | --- |
| C34A C46G | 0.693 |
| C34A C46A | 0.691 |
| C34A C46U | 0.615 |
| C34U A65U | 0.574 |
| C34U C66A | ≤ 0.5 |
| C34G A69U A70C | 0.696 |
| C34A G41A C62U | ≤ 0.5 |
| U35A G38C | 0.527 |
| C33U C62U G63A | ≤ 0.5 |
| C34G G41C A69U | ≤ 0.5 |
| C34U G67A | 0.744 |
| C34G A42C | 0.573 |
| C34U A40C C62U | 0.507 |
| C34U C49U C55U G67A | ≤ 0.5 |
| C33U C55U A70U | 0.627 |
| C34A A45C A70C | 0.701 |
| C34U G39C C66U | ≤ 0.5 |
| C34U C49U | 0.866 |
| C34A A70G | 0.634 |
| C33U G44C C60U A69G | ≤ 0.5 |
| C34U A37U G58C | 0.543 |

| Variant | yeast fitness |
| --- | --- |
| C34U A70U | 0.662 |
| C34U A70C | 0.73 |
| C34U A70G | 0.803 |
| U35A C49G C60A | ≤ 0.5 |
| U35C C62U | 0.882 |
| C34U A40C A43G | 0.513 |
| C34G A37U C49G | 0.576 |
| C34U A40C G68C | ≤ 0.5 |
| C34G A45C | 0.569 |
| C34G A45G | 0.657 |
| C34G A40G C46G C49A U59C | 0.55 |
| U35A A37U G52A U59C C66A G67A | ≤ 0.5 |
| C34G U59G G68U | 0.576 |
| C33U G39C | 0.622 |
| C33U G39A | 0.626 |
| C34U C49U C61U | 0.512 |
| C34A A40G | 0.609 |
| C34A A40U | 0.705 |
| C34G A43C C49U G56A | ≤ 0.5 |
| U35A A36C C66A | ≤ 0.5 |
| U35C C60G | 0.602 |
